Holding throughout (assay type): cell-based
The target in assay [1] is T1, Glycine receptor subunit alpha-1 (Homo sapiens, UniProt P23415).
T1 sequence (P23415 whole entry): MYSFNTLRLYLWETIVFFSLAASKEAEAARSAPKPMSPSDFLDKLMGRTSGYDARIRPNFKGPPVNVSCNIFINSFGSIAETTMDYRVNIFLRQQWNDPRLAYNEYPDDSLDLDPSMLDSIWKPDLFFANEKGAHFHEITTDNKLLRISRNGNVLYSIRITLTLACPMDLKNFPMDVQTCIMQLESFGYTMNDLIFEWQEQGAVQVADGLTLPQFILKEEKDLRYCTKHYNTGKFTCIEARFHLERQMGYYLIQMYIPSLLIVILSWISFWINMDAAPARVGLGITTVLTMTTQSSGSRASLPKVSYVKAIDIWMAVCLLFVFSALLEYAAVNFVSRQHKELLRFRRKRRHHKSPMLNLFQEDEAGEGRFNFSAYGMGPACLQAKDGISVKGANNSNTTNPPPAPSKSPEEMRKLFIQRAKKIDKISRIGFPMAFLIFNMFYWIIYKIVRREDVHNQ
Put plainly: Potentiation of human GlyR-alpha1 expressed in Xenopus laevis oocytes assessed as induction of glycine-activated currents after 1 to 4 days by two-electrode voltage clamp assay. Summed up: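 hGlyR-α1 RNA (25−50 ng) injected into stage 5−6 Xenopus oocytes, held at 17 °C in modified Barth's solution. Recorded 1−4 days later by two-electrode voltage clamp at −60 mV in 96 mM NaCl, 2 mM KCl, 1.8 mM CaCl2, 1 mM MgCl2, 5 mM HEPES, pH 7.0. Compounds coapplied with glycine at EC5, up to 10 μM. EC50 values also derived.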

Assay [2] concerns the target T2, Glycine receptor subunit alpha-1 (Homo sapiens) (UniProt P23415).
T2 sequence (whole entry): T1 sequence (P23415 whole entry)
Put plainly: Potentiation of human GlyR-alpha1 expressed in Xenopus laevis oocytes assessed as induction of glycine-activated currents at 1 uM after 1 to 4 days by two-electrode voltage clamp assay relative to control. Summed up: (§1)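 RNA for hGlyR-α1 (25−50 ng) injected into stage 5−6 Xenopus laevis oocytes held at 17 °C in modified Barth's solution; two-electrode voltage clamp 1−4 days post-injection at −60 mV holding potential. Bath: 96 mM NaCl, 2 mM KCl, 1.8 mM CaCl2, 1 mM MgCl2, 5 mM HEPES, pH 7.0. Compound coapplied with glycine at EC5; potentiation of current scored.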

Assay [3] deals with T2, Glycine receptor subunit alpha-1 (Homo sapiens). The experiment in a line: Potentiation of human GlyR-alpha1 expressed in Xenopus laevis oocytes assessed as induction of glycine-activated currents at 10 uM after 1 to 4 days by two-electrode voltage clamp assay relative to control. Summed up:
as §1

Assay [4] addresses Neuronal acetylcholine receptor subunit alpha-7 (Homo sapiens) (UniProt P36544). The experiment in a line: Modulation of human alpha7 nAChR expressed in Xenopus laevis oocytes assessed as effect on acetylcholine-induced currents at 10 uM after 1 to 4 days by two-electrode voltage clamp assay relative to control. The gist of the method:
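α7 nAChR RNA (25−50 ng) injected into stage 5−6 Xenopus oocytes, kept at 17 °C in modified Barth's solution. Two-electrode voltage clamp at −60 mV, 1−4 days post-injection. Bath: 96 mM NaCl, 2 mM KCl, 1.8 mM CaCl2, 1 mM MgCl2, 5 mM HEPES, pH 7.0. Compound coapplied with acetylcholine at EC50, used because of fast desensitization.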

Each structure is given as a SMILES string. Calls of active or inactive are those of the source. The rule behind the calls is not given here.

Chain of Neuronal acetylcholine receptor subunit alpha-7 (Homo sapiens) (P36544 whole entry): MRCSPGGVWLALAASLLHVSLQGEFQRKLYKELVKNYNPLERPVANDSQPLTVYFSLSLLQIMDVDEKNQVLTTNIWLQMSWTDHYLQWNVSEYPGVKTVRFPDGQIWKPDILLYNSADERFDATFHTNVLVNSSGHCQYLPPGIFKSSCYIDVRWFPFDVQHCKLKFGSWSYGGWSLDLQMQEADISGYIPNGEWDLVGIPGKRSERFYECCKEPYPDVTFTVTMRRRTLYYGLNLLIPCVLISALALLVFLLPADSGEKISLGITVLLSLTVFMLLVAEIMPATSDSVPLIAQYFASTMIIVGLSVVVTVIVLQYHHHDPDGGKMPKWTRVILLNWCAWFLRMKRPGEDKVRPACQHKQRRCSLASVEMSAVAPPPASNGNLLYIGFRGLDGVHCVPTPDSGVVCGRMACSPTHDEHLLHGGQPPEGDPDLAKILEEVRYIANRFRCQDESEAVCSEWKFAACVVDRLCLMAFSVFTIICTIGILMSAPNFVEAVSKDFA

For `CCCc1nc2c(C)cc(-c3nc4ccccc4n3C)cc2n1Cc1ccc(-c2ccccc2C(=O)O)cc1`, in assay [1], the EC50 was found to be 3.2 µM. In addition, the Activity in assay [2] stood at 120%. The %max in assay [3] came out at 210%.

As to `C[C@@H](NCCCc1cccc(C(F)(F)F)c1)c1cccc2ccccc12`, the result in assay [4] was inactive. Moreover, in assay [1], the EC50 was 0.32 µM. In assay [2], the Activity was 182%. Moreover, the %max in assay [3] was 210%.

With `COc1ccc(-c2ccc3cc(C(=O)O)ccc3c2)cc1C12CC3CC(CC(C3)C1)C2`, in assay [4], the result was inactive. Further, in assay [1], the EC50 is 1.3 µM. In addition, the Activity in assay [2] came to 172%. Also, in assay [3], the %max is 260%.

On to `CC1=C(CC(=O)O)c2cc(F)ccc2/C1=C\c1ccc([S+](C)[O-])cc1` (centres undefined), for which the outcome in assay [4] was inactive. The EC50 in assay [1] was found to be 0.38 µM.

Regarding `O=C1NCN(c2ccccc2)C12CCN(CCCC(c1ccc(F)cc1)c1ccc(F)cc1)CC2`, the EC50 in assay [1] worked out at 1.2 µM.

Regarding `COc1cc(OC)c(NC(=O)Nc2cc(C)on2)cc1Cl`, the Activity in assay [2] is 102%. In addition, the %max in assay [3] was determined as 103%.

As to `Cc1nc2c([nH]1)-c1ccccc1N(C(=O)c1ccc(NC(=O)c3ccccc3-c3ccccc3)cc1)CC2`, the Activity in assay [2] came out at 106%. The %max in assay [3] is 107%.

`COc1ccc(CCN2CCC(Nc3nc4ccccc4n3Cc3ccc(F)cc3)CC2)cc1` [ASTEMIZOLE]: the EC50 in assay [1] turned out to be 4.2 µM. For the same compound, in assay [2], the Activity was found to be 122%. Besides, the %max in assay [3] is 280%.

As for `C=C1CC[C@H](O)C/C1=C/C=C1\CCC[C@]2(C)[C@@H]([C@H](C)CCCC(C)C)CC[C@@H]12` [CHOLECALCIFEROL], the outcome in assay [4] was inactive. In addition, in assay [1], the EC50 is 0.4 µM. Further, the Activity in assay [2] amounted to 216%. In addition, the %max in assay [3] amounted to 220%.

Take `CCCCCc1cc(O)c2c(c1)OC(C)(C)[C@@H]1CCC(C)=C[C@@H]21` [DRONABINOL]: the half-maximal effective concentration (EC50) in assay [1] worked out at 1.3 µM. Also, the Activity in assay [2] worked out at 162%. Further, the %max in assay [3] stood at 260%.

On to `C[C@]12C=CC(=O)N[C@@H]1CC[C@@H]1[C@@H]2CC[C@]2(C)[C@@H](C(=O)Nc3cc(C(F)(F)F)ccc3C(F)(F)F)CC[C@@H]12` [DUTASTERIDE], for which the outcome in assay [4] was inactive. For the same compound, in assay [1], the EC50 is 0.33 µM.

With `OC(c1cc(C(F)(F)F)nc2c(C(F)(F)F)cccc12)C1CCCCN1` (centres undefined) [MEFLOQUINE], the EC50 in assay [1] worked out at 2.5 µM. Further, the Activity in assay [2] came to 126%. Further, the %max in assay [3] was determined as 220%.

Turning to `O=c1[nH]c2ccccc2n1C1CCN(CCCC(c2ccc(F)cc2)c2ccc(F)cc2)CC1` [PIMOZIDE], the result in assay [4] was inactive. For the same compound, in assay [1], the EC50 came to 1.7 µM. For the same compound, in assay [2], the Activity is 219%. For the same compound, the %max in assay [3] amounted to 510%.

For the compound `CNC(=O)c1cc(Oc2ccc(NC(=O)Nc3ccc(Cl)c(C(F)(F)F)c3)c(F)c2)ccn1` [REGORAFENIB], the EC50 in assay [1] was 1.8 µM. Moreover, the Activity in assay [2] stood at 116%. For the same compound, the %max in assay [3] amounted to 200%.

On to `Cc1nc2n(c(=O)c1CCN1CCC(c3noc4cc(F)ccc34)CC1)CCCC2` [RISPERIDONE], for which the result in assay [4] was inactive. For the same compound, the EC50 in assay [1] was determined as 0.32 µM. For the same compound, the Activity in assay [2] stood at 180%. Also, the %max in assay [3] came to 190%.

(Values after ChEMBL document CHEMBL3421540, “Ensemble-based virtual screening for cannabinoid-like potentiators of the human glycine receptor α1 for the treatment of pain” (J Med Chem, 2015).)
